The values below come from ChEMBL document CHEMBL1122724, “Synthesis and kinetic studies of protease substrates containing the 1-methyl-6-aminoquinolinium ion as a fluorogenic leaving group” (J Med Chem, 1984).

Data set [1] deals with Serine protease 1 (Homo sapiens) (UniProt P07477). Put plainly: Kinetic constant was determined from the initial rates of enzymatic hydrolysis by the Lineweaver-Burke method against trypsin enzyme at a concentration of 1.0 uM. As to conditions: Sus scrofa. The procedure, abridged:
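Trypsin, active-site titrated with p-nitrophenyl p-guanidinobenzoate, was used in 46 mM Tris-HCl pH 8.1 containing 11 mM CaCl2 at 25 °C. Hydrolysis was monitored by fluorescence, with excitation/emission 410/550 nm for MAQ+ and 355/550 nm for 6-AQ. Initial rates were fitted by the Lineweaver–Burk method.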

For data set [2] the target is unchanged. Put plainly: (§1) Ratio of Kcat to Km of the compound. The following applies: Sus scrofa.
Data set [3] deals with C[C@H](NC(=O)CCC(=O)O)C(=O)N[C@@H](C)C(=O)N[C@@H](C)C(=O)Nc1ccc2ncccc2c1. Put plainly: (§2) Kinetic constant was determined from the initial rates of enzymatic hydrolysis by the Lineweaver-Burke method against elastase at a concentration of 1.4 uM. The class given is protein assay. The procedure, abridged:
(§3)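 Porcine pancreatic elastase assayed in 67 mM Tris-HCl pH 8.8 at 37 °C in a thermostatted cuvette. Specific activity was checked with orcein-elastin before each experiment. Leaving-group fluorescence was read at 410/550 nm (MAQ+) or 355/550 nm (6-AQ). Kinetic constants came from initial rates by Lineweaver–Burk analysis.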

Data set [4] deals with C[C@H](NC(=O)OCc1ccccc1)C(=O)N[C@@H](C)C(=O)N[C@@H](C)C(=O)Nc1ccc2c(ccc[n+]2C)c1. The description is as §2. The format is protein assay. The procedure, abridged: as §3
The test system of data set [5] is C[C@H](NC(=O)OCc1ccccc1)C(=O)N[C@@H](C)C(=O)Nc1ccc2c(ccc[n+]2C)c1. The description is as §2. The format is protein assay. The procedure, abridged:
as §3

Data set [6] deals with Chymotrypsinogen B (Homo sapiens) (UniProt P17538). Put plainly: Kinetic constant was determined from the initial rates of enzymatic hydrolysis by the Lineweaver-Burke method against alpha-chymotrypsin enzyme at a concentration of 2.0 uM. The following applies: Sus scrofa. In short, it runs like this: (§4)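 Chymotrypsin assayed in 50 mM Tris-HCl pH 8.0 with 10 mM CaCl2 at 25 °C. Active enzyme was titrated with 2-nitro-4-carboxyphenyl diphenylcarbamate. Product release was followed fluorimetrically, with excitation 410 nm and emission 550 nm for MAQ+, and 355/550 nm for 6-AQ. Constants were taken from initial hydrolysis rates by Lineweaver–Burk plots.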

The target is the same in data set [7]. The data set is described as §1. As to conditions: Sus scrofa.
Data set [8] is described as follows: as §1.
For data set [9], the target named is Pancreatic elastase (Sus scrofa) (UniProt P08419+P00772). Described as §2. The class given is protein assay. In short, it runs like this: as §3
The test system of data set [10] is C[n+]1cccc2cc(NC(=O)[C@H](Cc3ccccc3)NC(=O)OCc3ccccc3)ccc21. Kind of data set: Kinetic constant was determined from the initial rates of enzymatic hydrolysis by the Lineweaver-Burke method against chymotrypsin enzyme at a concentration of 2.0 uM. As to conditions: Sus scrofa. The procedure, abridged: as §4

Serine protease 1 (Homo sapiens), sequence (P07477 whole entry): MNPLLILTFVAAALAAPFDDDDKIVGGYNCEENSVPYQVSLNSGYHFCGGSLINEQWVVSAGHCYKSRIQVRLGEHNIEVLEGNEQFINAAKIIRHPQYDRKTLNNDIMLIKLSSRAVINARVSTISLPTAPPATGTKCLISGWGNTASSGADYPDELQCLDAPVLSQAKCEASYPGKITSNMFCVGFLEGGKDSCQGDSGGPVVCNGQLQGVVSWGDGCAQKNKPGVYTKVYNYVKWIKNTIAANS
Chymotrypsinogen B (Homo sapiens), sequence (P17538 34-164 limits assumed, other chains not shown): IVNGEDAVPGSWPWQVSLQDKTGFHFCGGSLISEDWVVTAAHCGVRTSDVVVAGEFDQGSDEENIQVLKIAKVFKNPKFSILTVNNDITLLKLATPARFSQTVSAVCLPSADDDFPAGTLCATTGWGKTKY
Chymotrypsinogen B (Homo sapiens), sequence (P17538 167-263 limits assumed, other chains not shown): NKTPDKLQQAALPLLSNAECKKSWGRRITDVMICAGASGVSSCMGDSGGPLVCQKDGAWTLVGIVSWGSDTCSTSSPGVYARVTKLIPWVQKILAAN
Pancreatic elastase (Sus scrofa) (from UniProt P08419+P00772), sequence (P00772 whole entry, looked up): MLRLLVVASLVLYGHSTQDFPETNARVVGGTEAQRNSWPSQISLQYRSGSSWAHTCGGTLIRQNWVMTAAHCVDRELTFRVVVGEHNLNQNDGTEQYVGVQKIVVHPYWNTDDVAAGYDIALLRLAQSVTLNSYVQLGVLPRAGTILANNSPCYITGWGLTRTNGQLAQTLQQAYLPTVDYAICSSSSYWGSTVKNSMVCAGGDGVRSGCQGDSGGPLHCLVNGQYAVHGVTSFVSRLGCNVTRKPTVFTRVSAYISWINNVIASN
Pancreatic elastase (Sus scrofa) (from UniProt P08419+P00772), sequence (P08419 whole entry, looked up): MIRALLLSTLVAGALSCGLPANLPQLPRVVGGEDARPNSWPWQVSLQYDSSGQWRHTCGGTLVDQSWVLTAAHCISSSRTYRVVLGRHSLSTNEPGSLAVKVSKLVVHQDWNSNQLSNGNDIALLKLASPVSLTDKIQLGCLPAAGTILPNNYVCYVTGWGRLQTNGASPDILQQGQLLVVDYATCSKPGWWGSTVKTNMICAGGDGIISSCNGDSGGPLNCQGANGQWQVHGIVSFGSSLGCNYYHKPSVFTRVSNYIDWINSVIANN

Consider `C[n+]1cccc2cc(NC(=O)C(CCCN=C(N)N)NC(=O)c3ccccc3)ccc21` (stereo not drawn), for which, in data set [1], the k cat was found to be 0.14 s⁻¹. Moreover, the Ratio in [2] was found to be 636 M⁻¹ s⁻¹.

With “Pancreatic elastase (Sus scrofa) (from UniProt P08419+P00772)”, the Km (usually the concentration of substrate that gives half-maximal velocity) in [3] was 500 µM; in [4], 230 µM; in data set [5] it was 4170 µM.

`N=C(N)NCCCC(NC(=O)c1ccccc1)C(=O)Nc1ccc2ncccc2c1` (stereo not drawn): in data set [1], the k cat was found to be 0.6 s⁻¹. Besides, in [2], the Ratio was 1500 M⁻¹ s⁻¹.

Turning to `C[n+]1cccc2cc(NC(=O)[C@H](Cc3ccccc3)NC(=O)OCc3ccccc3)ccc21`, the k cat in data set [6] came out at 0.4 s⁻¹. The Ratio in data set [7] amounted to 2220 M⁻¹ s⁻¹.

Turning to `O=C(O)CCCC(=O)N[C@@H](Cc1ccccc1)C(=O)Nc1ccc2ncccc2c1`, the k cat in data set [6] came out at 0.14 s⁻¹. Moreover, the Ratio in [7] was determined as 79 M⁻¹ s⁻¹.

With `C[C@H](NC(=O)CCC(=O)O)C(=O)N[C@@H](C)C(=O)N[C@@H](C)C(=O)Nc1ccc2ncccc2c1`, the Ratio in data set [8] amounted to 3400 M⁻¹ s⁻¹. For the same compound, in [9], the k cat is 1.7 s⁻¹.

For the compound “Chymotrypsinogen A (Bos taurus) (from UniProt P00766)”, the Km in data set [10] is 180 µM.

For `C[C@H](NC(=O)OCc1ccccc1)C(=O)N[C@@H](C)C(=O)Nc1ccc2c(ccc[n+]2C)c1`, the Ratio in data set [8] came out at 10 M⁻¹ s⁻¹. This compound displayed a k cat in data set [9] of 0.043 s⁻¹.

For the compound `C[C@H](NC(=O)OCc1ccccc1)C(=O)N[C@@H](C)C(=O)N[C@@H](C)C(=O)Nc1ccc2c(ccc[n+]2C)c1`, the Ratio in [8] was determined as 4740 M⁻¹ s⁻¹. Besides, in data set [9], the k cat was 1.09 s⁻¹.
